Calls of active or inactive are those of the source. The calls are words filed in the database; no cut-off is given here.
Key:
[1] = Antioxidant activity assessed as ratio of umol of trolox equivalent to umol of compound after 10 mins by oxygen radical absorbance capacity-fluorescein assay; assay type: functional
In short: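 Fluorescein 300 nM final was preincubated with antioxidant for 10 min at 37 °C, then AAPH was added to 12 mM final. Fluorescence (ex 485/em 535 nm) was read every 60 s for 4 h. Samples were run at […] against a Trolox calibration and an FL+AAPH blank in phosphate buffer. Results are expressed as Trolox equivalents, with mixtures in triplicate and ≥3 independent runs.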

Acetylcholinesterase [2] = target: T1, Acetylcholinesterase (Electrophorus electricus, UniProt O42275); assay: Inhibition of electric eel AChE using acetylthiocholine chloride as substrate preincubated for 15 mins prior to substrate addition by Ellman's method
T1 sequence (O42275 whole entry): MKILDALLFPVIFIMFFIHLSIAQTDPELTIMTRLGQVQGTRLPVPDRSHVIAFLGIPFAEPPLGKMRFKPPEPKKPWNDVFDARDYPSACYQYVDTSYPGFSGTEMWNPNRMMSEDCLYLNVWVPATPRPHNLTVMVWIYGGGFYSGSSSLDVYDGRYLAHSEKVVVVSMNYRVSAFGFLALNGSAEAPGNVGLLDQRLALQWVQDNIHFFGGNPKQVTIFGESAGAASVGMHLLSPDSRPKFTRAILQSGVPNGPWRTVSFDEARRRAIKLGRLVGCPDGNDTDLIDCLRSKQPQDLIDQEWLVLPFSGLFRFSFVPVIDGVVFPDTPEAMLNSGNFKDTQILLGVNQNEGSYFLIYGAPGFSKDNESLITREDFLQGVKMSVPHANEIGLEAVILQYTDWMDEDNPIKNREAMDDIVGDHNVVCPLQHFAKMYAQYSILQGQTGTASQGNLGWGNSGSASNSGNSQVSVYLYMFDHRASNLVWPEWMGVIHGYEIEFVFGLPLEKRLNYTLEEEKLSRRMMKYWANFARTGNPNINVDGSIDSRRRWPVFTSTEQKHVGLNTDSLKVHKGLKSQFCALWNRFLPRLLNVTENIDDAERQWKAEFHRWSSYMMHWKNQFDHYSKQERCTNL

[3] = target: Amyloid-beta precursor protein (Homo sapiens) (UniProt P05067); assay: Inhibition of amyloid beta (1-42) (unknown origin) aggregation at 20 uM after 48 hrs by thioflavin-T based fluorimetric assay relative to control
Amyloid-beta precursor protein (Homo sapiens), sequence (P05067 whole entry): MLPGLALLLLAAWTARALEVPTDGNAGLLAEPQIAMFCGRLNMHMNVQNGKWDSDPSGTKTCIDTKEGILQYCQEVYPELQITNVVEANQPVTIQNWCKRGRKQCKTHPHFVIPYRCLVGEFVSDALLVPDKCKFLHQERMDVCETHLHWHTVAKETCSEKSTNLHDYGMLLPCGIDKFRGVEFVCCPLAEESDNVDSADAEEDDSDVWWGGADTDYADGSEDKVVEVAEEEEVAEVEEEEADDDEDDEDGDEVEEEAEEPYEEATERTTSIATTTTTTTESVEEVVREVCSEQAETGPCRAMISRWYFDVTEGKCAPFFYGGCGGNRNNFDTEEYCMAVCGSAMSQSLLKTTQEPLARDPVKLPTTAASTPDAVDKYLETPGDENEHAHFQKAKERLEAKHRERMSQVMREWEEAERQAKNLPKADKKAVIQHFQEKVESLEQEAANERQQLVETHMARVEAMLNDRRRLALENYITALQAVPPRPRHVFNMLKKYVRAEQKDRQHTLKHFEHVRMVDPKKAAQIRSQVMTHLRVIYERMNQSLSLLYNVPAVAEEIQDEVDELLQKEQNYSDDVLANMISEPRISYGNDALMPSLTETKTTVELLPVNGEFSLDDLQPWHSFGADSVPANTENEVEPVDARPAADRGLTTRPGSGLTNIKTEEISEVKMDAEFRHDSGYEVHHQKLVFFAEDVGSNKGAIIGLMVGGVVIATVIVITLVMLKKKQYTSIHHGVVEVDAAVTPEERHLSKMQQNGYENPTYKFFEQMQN
In short: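 HFIP-pretreated Aβ1–42 was resolubilised in 50 mM phosphate buffer, pH 7.4, and incubated at 37 °C for 48 h (50 μM final peptide) with or without compound at 20 μM. Samples were diluted into 50 mM glycine–NaOH, pH 8.0, containing thioflavin T and scanned for 300 s (ex 450/em 485 nm). Plateau values were averaged after subtracting ThT background.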

Acetylcholinesterase [4] = target: T1, Acetylcholinesterase; assay: Mixed-type inhibition of electric eel AChE using acetylthiocholine chloride as substrate by Lineweaver-Burk plot analysis
In short: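 Electric eel AChE was pre-incubated with inhibitor at 37 °C for 15 min in 0.1 M phosphate buffer, pH 8.0, with DTNB, then substrate was added. Absorbance at 412 nm was followed at 60 s intervals at 37 °C. Reciprocal plots of initial velocity versus substrate concentration defined the inhibition type.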

[5] = Antioxidant activity assessed as H2O2 scavenging activity measured as compound remaining at 100 uM after 72 hrs by LC/MS analysis; assay type: functional
[6] = Antioxidant activity assessed as H2O2 scavenging activity at 100 uM after 72 hrs by spectrophotometric analysis; assay type: functional
In short: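 Compound solution was added to H2O2 (0.1 mM) in 0.1 M phosphate buffer, pH 7.4, and incubated for 72 h at 37 °C. Phenol red (0.2 mg/mL) plus horseradish peroxidase (0.4 mg/mL) was added; after 15 min, 1 M NaOH was added and absorbance read at 610 nm. Percent H2O2 reduction = (A_H2O2 − A_sample)/A_H2O2 × 100, with the control holding acetone and no compound.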

Row | SMILES | Activity [1] [equiv] | IC50 (Acetylcholinesterase [2]) [nM] | inhibition [3] [%] | Ki (Acetylcholinesterase [4]) [nM] | Activity [5] | Activity [6]
1 | COc1ccc2cc3[n+](cc2c1OCCCCCSc1ccccc1)CCc1cc2c(cc1-3)OCO2 | 0.89 | 543 | – | – | – | –
2 | COc1ccc2cc3[n+](cc2c1OCCSc1ccccc1)CCc1cc2c(cc1-3)OCO2 | 0.89 | 177 | 70.4 | – | – | –
3 | CCc1ccccc1SCCOc1c(OC)ccc2cc3[n+](cc12)CCc1cc2c(cc1-3)OCO2 | 1.01 | 83 | 74.8 | – | – | –
4 | COc1ccccc1SCCOc1c(OC)ccc2cc3[n+](cc12)CCc1cc2c(cc1-3)OCO2 | 1.94 | 151 | 76.8 | – | – | –
5 | COc1ccc2cc3[n+](cc2c1OC)CCc1cc2c(cc1-3)OCO2 | 0.4 | – | 35.5 | – | – | –
6 | COc1ccc2cc3[n+](cc2c1OCCCCSc1ccccc1)CCc1cc2c(cc1-3)OCO2 | 0.95 | 192 | 69.1 | – | – | –
7 | COc1ccc2cc3[n+](cc2c1OCCSc1ccc(Cl)cc1)CCc1cc2c(cc1-3)OCO2 | 0.82 | 484 | – | – | – | –
8 | COc1ccc2cc3[n+](cc2c1OCCSc1ccccc1Cl)CCc1cc2c(cc1-3)OCO2 | 0.75 | 42 | 65.1 | 18 | – | –
9 | COc1ccc2cc3[n+](cc2c1OCCSc1cccc(C)c1)CCc1cc2c(cc1-3)OCO2 | 1.32 | 207 | 72.3 | – | – | –
10 | Oc1ccc(/C=C/c2cc(O)cc(O)c2)cc1 | – | – | 61.1 | – | – | –
11 | COc1ccc2cc3[n+](cc2c1OCCSc1ccccc1F)CCc1cc2c(cc1-3)OCO2 | 1.15 | 87 | 73.3 | – | – | –
12 | COc1ccc2cc3[n+](cc2c1OCCCSc1ccccc1)CCc1cc2c(cc1-3)OCO2 | 0.94 | 257 | 70.6 | – | – | –
13 | COc1ccc2cc3[n+](cc2c1OCCSc1ccc(C)cc1)CCc1cc2c(cc1-3)OCO2 | 1.86 | 299 | 70 | – | – | –
14 | COc1ccc2cc3[n+](cc2c1OCCSc1cccc(Cl)c1)CCc1cc2c(cc1-3)OCO2 | 0.47 | 233 | – | – | – | –
15 | COc1ccc2cc3[n+](cc2c1OCCCCCCSc1ccccc1)CCc1cc2c(cc1-3)OCO2 | 0.77 | 972 | – | – | – | –
16 | COc1ccc2cc3[n+](cc2c1OCCSc1ccccc1C)CCc1cc2c(cc1-3)OCO2 | 1.11 | 77 | 73.4 | 71 | Active | Active

Source: ChEMBL document CHEMBL2417460, “Synthesis and biological evaluation of berberine-thiophenyl hybrids as multi-functional agents: Inhibition of acetylcholinesterase, butyrylcholinesterase, and Aβ aggregation and antioxidant activity” (Bioorg Med Chem, 2013)
